Seven compounds from ChEMBL document CHEMBL1143040, “Aporphine metho salts as neuronal nicotinic acetylcholine receptor blockers” (Bioorg Med Chem, 2007) can be followed below.

What all share (type): cell-based
The target in assay [1] is Neuronal acetylcholine receptor; alpha4/beta2 (Homo sapiens, UniProt P17787+P43681). The assay can be described thus: Displacement of [3H]cytisine from human alpha-4-beta-2 nAChR expressed in SH-EP1 cells. The method, boiled down: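 Radioligand displacement used membrane homogenates from a clonal cell line stably expressing human α4β2 nAChR. [3H]cytisine was at 1 nM in saline of 120 mM NaCl, 5 mM KCl, 1 mM MgCl2, 2.5 mM CaCl2, 50 mM Tris, pH 7.0. Nonspecific binding was defined with 10 μM nicotine. Ki was obtained from regression fits by Cheng-Prusoff. Mean ± SEM of four experiments in triplicate.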
Chain of Neuronal acetylcholine receptor; alpha4/beta2 (P17787 whole entry): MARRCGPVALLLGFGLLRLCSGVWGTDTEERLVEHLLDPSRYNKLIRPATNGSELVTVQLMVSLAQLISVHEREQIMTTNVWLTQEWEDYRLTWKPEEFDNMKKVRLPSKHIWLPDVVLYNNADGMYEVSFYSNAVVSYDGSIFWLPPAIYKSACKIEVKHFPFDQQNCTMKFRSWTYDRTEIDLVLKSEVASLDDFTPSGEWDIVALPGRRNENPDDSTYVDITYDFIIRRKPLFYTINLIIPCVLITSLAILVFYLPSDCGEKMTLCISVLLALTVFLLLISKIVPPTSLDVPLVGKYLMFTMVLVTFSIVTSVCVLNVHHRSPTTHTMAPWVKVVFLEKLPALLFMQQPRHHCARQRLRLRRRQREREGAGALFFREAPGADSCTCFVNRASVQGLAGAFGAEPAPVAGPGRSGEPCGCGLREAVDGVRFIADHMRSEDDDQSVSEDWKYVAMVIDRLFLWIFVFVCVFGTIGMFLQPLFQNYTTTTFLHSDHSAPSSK
Chain of Neuronal acetylcholine receptor; alpha4/beta2 (P43681 whole entry): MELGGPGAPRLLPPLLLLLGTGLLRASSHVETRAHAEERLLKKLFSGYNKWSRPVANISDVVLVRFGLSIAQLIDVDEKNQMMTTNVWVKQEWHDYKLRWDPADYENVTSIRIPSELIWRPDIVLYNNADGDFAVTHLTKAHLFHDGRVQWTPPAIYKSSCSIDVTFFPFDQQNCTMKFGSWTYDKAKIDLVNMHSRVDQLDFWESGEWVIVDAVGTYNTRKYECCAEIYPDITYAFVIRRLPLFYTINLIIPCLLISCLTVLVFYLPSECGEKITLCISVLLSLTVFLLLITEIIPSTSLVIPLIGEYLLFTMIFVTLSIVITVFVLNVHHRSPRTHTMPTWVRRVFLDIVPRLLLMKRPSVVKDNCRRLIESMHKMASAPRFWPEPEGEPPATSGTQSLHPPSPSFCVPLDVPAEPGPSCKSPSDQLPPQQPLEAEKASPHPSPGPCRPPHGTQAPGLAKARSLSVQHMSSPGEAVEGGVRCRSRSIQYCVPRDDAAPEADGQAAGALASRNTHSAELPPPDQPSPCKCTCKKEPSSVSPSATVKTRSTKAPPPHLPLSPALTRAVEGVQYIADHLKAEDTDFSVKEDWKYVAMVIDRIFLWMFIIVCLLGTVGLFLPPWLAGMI

For assay [2], the target named is T1, Neuronal acetylcholine receptor subunit alpha-7 (Homo sapiens, UniProt P36544). Nature of the assay: Displacement of [125I]alpha-bungarotoxin from human alpha-7 nAChR expressed in SH-SY5Y cells. In a few lines: (§1)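 Membrane homogenates from a clonal cell line stably expressing human α7 nAChR. Radioligand was [125I]α-bungarotoxin at 0.2 nM in 140 mM NaCl, 1 mM EDTA, 50 mM Tris-HCl, pH 7.4. Nonspecific binding was defined with 10 μM nicotine. Ki came from non-linear regression fits by Cheng-Prusoff. Mean ± SEM of four experiments, triplicate samples, from at least two membrane preparations.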
T1 sequence (P36544 whole entry): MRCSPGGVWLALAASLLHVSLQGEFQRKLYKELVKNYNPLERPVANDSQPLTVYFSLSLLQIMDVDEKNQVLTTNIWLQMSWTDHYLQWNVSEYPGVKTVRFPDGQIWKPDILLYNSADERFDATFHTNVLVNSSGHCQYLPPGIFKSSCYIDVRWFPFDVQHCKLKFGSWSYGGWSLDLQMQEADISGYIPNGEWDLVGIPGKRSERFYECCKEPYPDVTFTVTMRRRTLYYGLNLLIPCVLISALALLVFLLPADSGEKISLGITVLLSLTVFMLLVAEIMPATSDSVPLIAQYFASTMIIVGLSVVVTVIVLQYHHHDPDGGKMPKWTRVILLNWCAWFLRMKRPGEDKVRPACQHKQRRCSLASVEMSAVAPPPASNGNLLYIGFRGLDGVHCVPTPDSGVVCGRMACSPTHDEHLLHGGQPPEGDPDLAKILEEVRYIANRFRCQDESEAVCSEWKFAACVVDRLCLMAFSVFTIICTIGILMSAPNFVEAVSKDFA

Assay [3] deals with T1, Neuronal acetylcholine receptor subunit alpha-7. The assay can be described thus: Inhibition of 0.2 nM [125I]alpha-bungarotoxin binding to human alpha-7 nAChR expressed in SH-SY5Y cells. The method, boiled down: as §1

Broadly, the IC50 is the concentration needed to halve the response being measured. In general, Ki refers to a measure of affinity in units of concentration, obtained from inhibition or displacement. A high value points to weaker binding. Broadly, the inhibition is the percentage by which the read-out fell short of the control. A high value points to strong suppression.

`COc1cc2c(cc1O)C[C@H]1c3c(cc(OC)c(OC)c3-2)CC[N+]1(C)C`: in assay [1], the IC50 stood at 3 µM and the Ki stood at 0.91 µM. Further, in assay [2], the 50% inhibitory concentration (IC50) is 12 µM and affinity was put at a Ki of 10 µM.

In the case of `COc1cc2c(c(Br)c1O)C[C@H]1c3c(c(Br)c(O)c(OC)c3-2)CCN1C`, the concentration for half-maximal inhibition (IC50) in assay [1] was 101 µM; in assay [2] it was 114 µM. The values for the inhibition constant Ki in assay [1] and in assay [2] were 31 µM and 95 µM, respectively. Besides, in assay [3], the inhibition is 85%.

Consider `COc1cc2c(cc1O)C[C@H]1c3c(c(Br)c(O)c(OC)c3-2)CCN1C` [3-BROMOBOLDINE], for which, in assay [1], the half-inhibitory concentration (IC50) is 99 µM and affinity was put at a Ki of 30 µM. In assay [2], this compound showed a half-inhibitory concentration (IC50) of 100 µM and an inhibition constant Ki of 83 µM. Moreover, the inhibition in assay [3] came to 91%.

In the case of `COc1cc2c(cc1O)C[C@H]1c3c(cc(O)c(OC)c3-2)CC[N+]1(C)C` [BOLDINE METHIODIDE], the IC50 in assay [1] was 8.2 µM; in assay [2], 18 µM. Besides, the results for the inhibition constant Ki in assay [1] and in assay [2] were 2.5 µM and 15 µM, respectively.

With `COc1cc2c(cc1O)C[C@H]1c3c(cc(O)c(OC)c3-2)CCN1C` [BOLDINE], in assay [1], the half-maximal inhibitory concentration (IC50) was 10 µM and the Ki was 3 µM. Also, in assay [2], the IC50 is 81 µM and affinity was put at a Ki of 67 µM.

In assay [1], `COc1cc2c(cc1OC)-c1c(OC)c(OC)cc3c1[C@H](C2)[N+](C)(C)CC3` [GLAUCINE METHIODIDE] came in with a half-maximal inhibitory concentration (IC50) of 34 µM and a Ki of 10 µM. In addition, in assay [2], the IC50 is 21 µM and the inhibition constant (Ki) was found to be 18 µM.

On to `COc1cc2c(cc1OC)-c1c(OC)c(O)cc3c1[C@H](C2)[N+](C)(C)CC3` [PREDICENTRINE METHIODIDE], for which, in assay [1], the IC50 came to 3.2 µM and the affinity corresponds to a Ki of 0.97 µM. In assay [2], this compound came in with a half-maximal inhibitory concentration (IC50) of 27 µM and a Ki of 21 µM.
